Data: ChEMBL document CHEMBL3580655, “Identification of a Potent Inhibitor of CREB-Mediated Gene Transcription with Efficacious in Vivo Anticancer Activity” (J Med Chem, 2015)
The source made the active and inactive calls. The calls are words filed in the database; no cut-off is given here.

Tests used:
[1] = Inhibition of CREB-mediated gene transcription in human HEK293T cells transfected with pCRE-RLuc by renilla luciferase reporter assay; assay type: cell-based; conditions: HEK-293T
[2] = tested on: A549; assay: Antiproliferative activity against human A549 cells assessed as inhibition of cell growth after 72 hrs by MTT assay; assay type: functional; conditions: A549, 72 h
How it was run: (§1)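 Cells seeded, allowed to attach overnight, then exposed to a range of concentrations for 72 h. MTT 0.5 mg/mL in complete medium, 3 h at 37 °C, formazan dissolved in DMSO, absorbance 570 nm. Percent growth = 100×(treated−time-zero)/(medium control−time-zero). GI50 from nonlinear regression of the growth–concentration curve. Mean ± SD of at least two independent experiments in duplicate; highest concentration 100 μM.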

[3] = tested on: MCF7; assay: Antiproliferative activity against human MCF7 cells assessed as inhibition of cell growth after 72 hrs by MTT assay; assay type: functional; conditions: MCF7, 72 h; how it was run: as §1
[4] = tested on: MDA-MB-231; assay: Antiproliferative activity against human MDA-MB-231 cells assessed as inhibition of cell growth after 72 hrs by MTT assay; assay type: functional; conditions: MDA-MB-231, 72 h; how it was run: as §1
[5] = tested on: MDA-MB-468; assay: Antiproliferative activity against human MDA-MB-468 cells assessed as inhibition of cell growth after 72 hrs by MTT assay; assay type: functional; conditions: MDA-MB-468, 72 h; how it was run: as §1
[6] = molecular target: Cellular tumor antigen p53 (Homo sapiens) (UniProt P04637); assay: Inhibition of P53 (unknown origin) transfected in human HEK293T cells assessed as inhibition of forskolin-stimulated gene transcription after 30 mins by CRE-RLuc complementation assay; assay type: cell-based; conditions: HEK-293T
Sequence of Cellular tumor antigen p53 (Homo sapiens) (P04637 whole entry, looked up, the tested form may be a part): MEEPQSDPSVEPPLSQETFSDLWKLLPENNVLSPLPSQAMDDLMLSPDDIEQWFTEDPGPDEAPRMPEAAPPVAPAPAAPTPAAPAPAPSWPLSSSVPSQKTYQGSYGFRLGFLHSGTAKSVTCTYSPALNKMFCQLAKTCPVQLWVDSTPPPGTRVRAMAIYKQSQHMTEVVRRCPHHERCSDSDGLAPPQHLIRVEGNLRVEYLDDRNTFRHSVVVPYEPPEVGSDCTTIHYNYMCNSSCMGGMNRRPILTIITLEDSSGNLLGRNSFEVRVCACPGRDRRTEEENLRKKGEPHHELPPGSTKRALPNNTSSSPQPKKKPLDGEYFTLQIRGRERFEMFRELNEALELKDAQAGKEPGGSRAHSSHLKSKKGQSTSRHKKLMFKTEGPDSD
How it was run: (§2)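 HEK 293T cells transfected with the relevant plasmid combinations (VP16-CREB: VP16 activation domain fused to full-length CREB; or p53), then exposed to a range of concentrations before Renilla luciferase measurement. Activity normalized to protein concentration, expressed as RLU/μg protein.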

[7] = molecular target: Cellular tumor antigen p53 (Homo sapiens) (UniProt P04637); assay: Inhibition of P53 (unknown origin) transfected in human HEK293T cells assessed as inhibition of forskolin-stimulated gene transcription at > 1 uM after 30 mins by CRE-RLuc complementation assay; assay type: cell-based; conditions: HEK-293T; how it was run: as §2
[8] = tested on: HEK-293T; assay: Inhibition of CREB-mediated gene transcription in human HEK293T cells assessed as inhibition of forskolin-stimulated Nurr1/NR4A2 transcription at 1000 nM after 1 hr by qRT-PCT analysis; assay type: cell-based
How it was run: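 HEK 293T cells exposed to a range of compound concentrations for 1 h, then DMSO or forskolin (10 μM) for 45 min. Nurr1/NR4A2 transcript level measured by qRT-PCR as relative mRNA.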

Row | Compound | IC50 [1] [nM] | GI50 [2] [nM] | GI50 [3] [nM] | GI50 [4] [nM] | GI50 [5] [nM] | inhibition [6] | inhibition [7] | inhibition [8]
1 | O=C(NCCCOc1cc2ccccc2cc1C(=O)Nc1ccc(Cl)cc1O)c1cc2ccccc2cc1OCCCN1CCOCC1 | > 50000 | > 100000 | > 100000 | > 100000 | 13700 | – | – | –
2 | NCCCOc1cc2ccccc2cc1C(=O)NCCCOc1cc2ccccc2cc1C(=O)Nc1ccc(Cl)cc1 | 4690 | 950 | 1720 | 1000 | 1620 | – | – | –
3 | NCCCOc1ccccc1C(=O)NCCCOc1cc2ccccc2cc1C(=O)Nc1ccc(Cl)cc1O | 5300 | 2320 | 2660 | 5820 | 2320 | – | – | –
4 | NCCCOc1cc2ccccc2cc1C(=O)NCCCOc1ccccc1C(=O)Nc1ccc(Cl)cc1O | 10000 | 2440 | 2300 | 4610 | 1820 | – | – | –
5 | CNCCCOc1cc2ccccc2cc1C(=O)NCCCOc1cc2ccccc2cc1C(=O)Nc1ccc(Cl)cc1O | 18500 | 260 | 1650 | 260 | 200 | – | – | –

Continued, in another order:

Row | IC50 [1] [nM] | GI50 [2] [nM] | GI50 [3] [nM] | GI50 [4] [nM] | GI50 [5] [nM] | inhibition [6] | inhibition [7] | Compound | inhibition [8]
6 | 7300 | 39200 | 29000 | 82700 | 10200 | – | – | O=C(NCCCOc1cc2ccccc2cc1C(=O)Nc1ccc(Cl)cc1O)c1cc2ccccc2cc1OCCCO | –
7 | – | – | – | – | – | inactive | Active | NCCCOc1cc2ccccc2cc1C(=O)NCCOc1cc2ccccc2cc1C(=O)Nc1ccc(Cl)cc1O | –
8 | 300 | 1160 | 810 | 1210 | 250 | – | – | NCCOc1cc2ccccc2cc1C(=O)NCCOc1cc2ccccc2cc1C(=O)Nc1ccc(Cl)cc1O | –
9 | 5230 | 2170 | 1890 | 2710 | 1850 | – | – | NCCOc1cc2ccccc2cc1C(=O)NCCCOc1cc2ccccc2cc1C(=O)Nc1ccc(Cl)cc1O | –
10 | – | 290 | 140 | 370 | 220 | – | – | NCCCOc1cc2ccccc2cc1C(=O)NCCCOc1cc2ccccc2cc1C(=O)Nc1ccc(Cl)cc1O | Active
